Measurements published in ChEMBL document CHEMBL3616437, “Thiazole compounds with activity against Cryptococcus gattii and Cryptococcus neoformans in vitro” (Eur J Med Chem, 2015).
Active and inactive are the calls of the source. The rule behind the calls is not given here.

Tests used:
[1] = tested on: Cryptococcus neoformans; experiment: Antifungal activity against Cryptococcus gattii ATCC 24065 assessed as reduction in cell viability at 1.9 uM after 6 to 72 hrs by MTT assay; assay type: functional, Cryptococcus bacillisporus
[2] = tested on: Cryptococcus gattii species complex; experiment: Antifungal activity against Cryptococcus gattii 547/OTTI-97-PI-10 assessed as reduction in cell viability at 1.9 uM after 6 to 72 hrs by MTT assay; assay type: functional, Cryptococcus bacillisporus
[3] = tested on: Cryptococcus gattii species complex; experiment: Antifungal activity against Cryptococcus gattii 196L/03 assessed as reduction in cell viability at 1.9 uM after 6 to 72 hrs by MTT assay; assay type: functional, Cryptococcus bacillisporus
[4] = tested on: Cryptococcus gattii species complex; experiment: Antifungal activity against Cryptococcus gattii L27/01 assessed as reduction in cell viability at 1.9 uM after 6 to 72 hrs by MTT assay; assay type: functional, Cryptococcus bacillisporus
[5] = tested on: Cryptococcus gattii species complex; experiment: Antifungal activity against Cryptococcus gattii ICB181 assessed as reduction in cell viability at 1.9 uM after 6 to 72 hrs by MTT assay; assay type: functional, Cryptococcus bacillisporus
[6] = tested on: Cryptococcus gattii species complex; experiment: Antifungal activity against Cryptococcus gattii LMM818 assessed as reduction in cell viability at 1.9 uM after 6 to 72 hrs by MTT assay; assay type: functional, Cryptococcus bacillisporus
[7] = Selectivity index, ratio of IC50 for African green monkey Vero cells to MIC for Cryptococcus gattii ATCC 24065; assay type: toxicity, cell-based
[8] = tested on: Cryptococcus gattii species complex; experiment: Ratio of compound MIC for Cryptococcus gattii ICB181 in presence of fluconazole to compound MIC for Cryptococcus gattii ICB181 in absence of fluconazole by checkerboard microtiter test; assay type: functional, Cryptococcus bacillisporus
Method in brief: (§1)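 Checkerboard microdilution: eight two-fold dilutions of test compound (0.11 to 15.6 µM) crossed with amphotericin B (0.025 to 3.9 µM, in DMSO) or fluconazole (0.48 to 62.5 µM, in water). Inoculum per CLSI M27-A3 in RPMI-MOPS pH 7.0, 1-5 x10^3 cells/mL. Growth 48 to 72 h. Effective MIC is the combination concentration giving complete inhibition. FICs derived from MICs in combination versus alone.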

[9] = tested on: Cryptococcus neoformans; experiment: Ratio of compound MIC for Cryptococcus neoformans 96806 in presence of fluconazole to compound MIC for Cryptococcus neoformans 96806 in absence of fluconazole by checkerboard microtiter test; assay type: functional; method in brief: as §1
[10] = tested on: Cryptococcus neoformans; experiment: Ratio of compound MIC for Cryptococcus neoformans WP in presence of fluconazole to compound MIC for Cryptococcus neoformans WP in absence of fluconazole by checkerboard microtiter test; assay type: functional; method in brief: as §1
[11] = tested on: Cryptococcus neoformans; experiment: Ratio of compound MIC for Cryptococcus neoformans 5396 in presence of fluconazole to compound MIC for Cryptococcus neoformans 5396 in absence of fluconazole by checkerboard microtiter test; assay type: functional; method in brief: as §1
[12] = tested on: Cryptococcus neoformans; experiment: Ratio of compound MIC for Cryptococcus neoformans F10 in presence of fluconazole to compound MIC for Cryptococcus neoformans F10 in absence of fluconazole by checkerboard microtiter test; assay type: functional; method in brief: as §1
[13] = tested on: Cryptococcus bacillisporus; experiment: Ratio of compound MIC for Cryptococcus gattii ATCC 32608 in presence of amphotericin B to compound MIC for Cryptococcus gattii ATCC 32608 in absence of amphotericin B by checkerboard microtiter test; assay type: functional; method in brief: as §1
[14] = tested on: Cryptococcus gattii species complex; experiment: Ratio of compound MIC for Cryptococcus gattii 547/OTTI-97-PI-10 in presence of amphotericin B to compound MIC for Cryptococcus gattii 547/OTTI-97-PI-10 in absence of amphotericin B by checkerboard microtiter test; assay type: functional, Cryptococcus bacillisporus; method in brief: as §1
[15] = tested on: Cryptococcus gattii species complex; experiment: Ratio of compound MIC for Cryptococcus gattii 135L/03 in presence of amphotericin B to compound MIC for Cryptococcus gattii 135L/03 in absence of amphotericin B by checkerboard microtiter test; assay type: functional, Cryptococcus bacillisporus
[16] = tested on: Cryptococcus gattii species complex; experiment: Ratio of compound MIC for Cryptococcus gattii L28/02 in presence of amphotericin B to compound MIC for Cryptococcus gattii L28/02 in absence of amphotericin B by checkerboard microtiter test; assay type: functional, Cryptococcus bacillisporus; method in brief: as §1
[17] = tested on: Cryptococcus gattii species complex; experiment: Ratio of compound MIC for Cryptococcus gattii LMM818 in presence of amphotericin B to compound MIC for Cryptococcus gattii LMM818 in absence of amphotericin B by checkerboard microtiter test; assay type: functional, Cryptococcus bacillisporus; method in brief: as §1
[18] = tested on: Cryptococcus neoformans; experiment: Ratio of compound MIC for Cryptococcus neoformans 28JF in presence of amphotericin B to compound MIC for Cryptococcus neoformans 28JF in absence of amphotericin B by checkerboard microtiter test; assay type: functional; method in brief: as §1
[19] = tested on: Cryptococcus neoformans; experiment: Ratio of compound MIC for Cryptococcus neoformans CN31 in presence of amphotericin B to compound MIC for Cryptococcus neoformans CN31 in absence of amphotericin B by checkerboard microtiter test; assay type: functional; method in brief: as §1
[20] = tested on: Cryptococcus neoformans; experiment: Ratio of compound MIC for Cryptococcus neoformans VM-MCMMPI in presence of amphotericin B to compound MIC for Cryptococcus neoformans VM-MCMMPI in absence of amphotericin B by checkerboard microtiter test; assay type: functional; method in brief: as §1
[21] = tested on: Cryptococcus neoformans; experiment: Ratio of compound MIC for Cryptococcus neoformans 27JF in presence of amphotericin B to compound MIC for Cryptococcus neoformans 27JF in absence of amphotericin B by checkerboard microtiter test; assay type: functional; method in brief: as §1
[22] = tested on: Cryptococcus neoformans; experiment: Ratio of compound MIC for Cryptococcus neoformans ATCC 24067 in presence of amphotericin B to compound MIC for Cryptococcus neoformans ATCC 24067 in absence of amphotericin B by checkerboard microtiter test; assay type: functional; method in brief: as §1
[23] = tested on: Cryptococcus neoformans; experiment: Ratio of compound MIC for Cryptococcus neoformans F10 in presence of amphotericin B to compound MIC for Cryptococcus neoformans F10 in absence of amphotericin B by checkerboard microtiter test; assay type: functional; method in brief: as §1
[24] = tested on: Cryptococcus gattii species complex; experiment: Antifungal activity against Cryptococcus gattii L27/01 assessed as reduction in ergosterol content at MIC after 24 hrs by spectrophotometric analysis; assay type: functional, organism-based; conditions: Cryptococcus bacillisporus
Method in brief: (§2)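 Pellet washed and weighed, then saponified in 25% ethanolic KOH at 85°C for 1 h. Extracted with water and n-heptane, read at 282 and 230 nm. Ergosterol taken from a standard curve and expressed as % of growth control.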

[25] = tested on: Cryptococcus gattii species complex; experiment: Antifungal activity against Cryptococcus gattii 196L/03 assessed as reduction in ergosterol content at MIC after 24 hrs by spectrophotometric analysis; assay type: functional, organism-based; conditions: Cryptococcus bacillisporus; method in brief: as §2
[26] = tested on: Cryptococcus gattii; experiment: Ratio of compound MIC for Cryptococcus gattii ATCC 24065 in presence of fluconazole to compound MIC for Cryptococcus gattii ATCC 24065 in absence of fluconazole by checkerboard microtiter test
[27] = tested on: Cryptococcus gattii species complex; experiment: Antifungal activity against Cryptococcus gattii 196L/03 assessed as reduction in cell viability at 3.9 uM after 6 to 72 hrs by MTT assay; assay type: functional, Cryptococcus bacillisporus
[28] = tested on: Cryptococcus gattii species complex; experiment: Antifungal activity against Cryptococcus gattii L27/01 assessed as reduction in cell viability at 3.9 uM after 6 to 72 hrs by MTT assay; assay type: functional, Cryptococcus bacillisporus
[29] = tested on: Cryptococcus gattii species complex; experiment: Antifungal activity against Cryptococcus gattii L24/01 assessed as reduction in cell viability at 3.9 uM after 6 to 72 hrs by MTT assay; assay type: functional, Cryptococcus bacillisporus
[30] = tested on: Cryptococcus gattii species complex; experiment: Antifungal activity against Cryptococcus gattii 1913ER assessed as reduction in cell viability at 3.9 uM after 6 to 72 hrs by MTT assay; assay type: functional, Cryptococcus bacillisporus
[31] = tested on: Cryptococcus neoformans; experiment: Antifungal activity against Cryptococcus neoformans ATCC 28957 assessed as reduction in cell viability at 3.9 uM after 6 to 72 hrs by MTT assay; assay type: functional
[32] = tested on: Cryptococcus neoformans; experiment: Antifungal activity against Cryptococcus neoformans 96806 assessed as reduction in cell viability at 3.9 uM after 6 to 72 hrs by MTT assay; assay type: functional
[33] = tested on: Cryptococcus neoformans; experiment: Antifungal activity against Cryptococcus neoformans VM-MCMMPI assessed as reduction in cell viability at 3.9 uM after 6 to 72 hrs by MTT assay; assay type: functional

Compound | selectivity ratio [7] | fractional inhibitory concentration index (FICI) [8] | fractional inhibitory concentration index (FICI) [9] | fractional inhibitory concentration index (FICI) [10] | fractional inhibitory concentration index (FICI) [11] | fractional inhibitory concentration index (FICI) [12] | fractional inhibitory concentration index (FICI) [13] | fractional inhibitory concentration index (FICI) [14] | fractional inhibitory concentration index (FICI) [15] | fractional inhibitory concentration index (FICI) [16] | fractional inhibitory concentration index (FICI) [17] | fractional inhibitory concentration index (FICI) [18] | fractional inhibitory concentration index (FICI) [19] | fractional inhibitory concentration index (FICI) [20] | fractional inhibitory concentration index (FICI) [21] | fractional inhibitory concentration index (FICI) [22] | fractional inhibitory concentration index (FICI) [23] | Activity [24] | Activity [25] | fractional inhibitory concentration index (FICI) [26] | other results
COc1ccc(-c2csc(N/N=C(\C)CCO)n2)cc1 | 222 | 1.99 | 2.01 | 2.32 | 1.32 | 4.33 | 3.14 | 2.98 | 4.98 | 2.78 | 4.98 | 2.58 | 4.98 | 1.58 | 2.67 | 2.78 | 2.47 | inactive | inactive | 0.88 | Activity [1]: 90%; Activity [2]: 90%; Activity [3]: 90%; Activity [4]: 90%; Activity [5]: 90%; Activity [6]: 90%
COc1ccc(-c2csc(N/N=C/C3CCCCC3)n2)cc1 | 25.6 | 4.46 | 1.01 | 2.21 | 3.48 | 2.46 | 2.78 | 2.58 | 1.46 | 2.18 | 1.46 | 1.75 | 2.78 | 2.16 | 2.78 | 2.36 | 1.46 |  |  | 2.43 | Activity [27]: 80%; Activity [28]: 80%; Activity [29]: 80%; Activity [30]: 80%; Activity [31]: 80%; Activity [32]: 80%; Activity [33]: 80%
C(=N\Nc1nc(-c2ccccc2)cs1)/C1CCCCC1 |  | 2.58 | 1.76 | 2.47 | 2.4 | 4.47 | 2.58 | 4.74 | 2.67 | 1.34 | 2.58 | 1.38 | 2.47 | 1.47 | 2.58 | 2.67 | 2.62 |  |  | 1.58 | Activity [1]: 90%; Activity [2]: 90%; Activity [3]: 90%; Activity [4]: 90%; Activity [5]: 90%; Activity [6]: 90%
c1ccc(-c2csc(NN=C3CCCC3)n2)cc1 |  | 4.58 | 1.01 | 2.46 | 3.46 | 1.98 | 1.7 | 2.66 | 1.46 | 2.66 | 2.58 | 2.46 | 2.66 | 2.66 | 2.66 | 1.46 | 2.58 |  |  | 3.71 | Activity [27]: 80%; Activity [28]: 80%; Activity [29]: 80%; Activity [30]: 80%; Activity [31]: 80%; Activity [32]: 80%; Activity [33]: 80%
OC(Cn1cncn1)(Cn1cncn1)c1ccc(F)cc1F [FLUCONAZOLE] | 7.87 |  |  |  |  |  |  |  |  |  |  |  |  |  |  |  |  | Active | Active |  | 
C[C@@H]1[C@H](O)[C@@H](C)/C=C/C=C/C=C/C=C/C=C/C=C/C=C/[C@H](O[C@@H]2O[C@H](C)[C@@H](O)[C@H](N)[C@@H]2O)C[C@@H]2O[C@](O)(C[C@@H](O)C[C@@H](O)[C@H](O)CC[C@@H](O)C[C@@H](O)CC(=O)O[C@H]1C)C[C@H](O)[C@H]2C(=O)O [AMPHOTERICIN B] |  |  |  |  |  |  |  |  |  |  |  |  |  |  |  |  |  | inactive | inactive |  | 
